Reference: ChEMBL document CHEMBL4325889, “Natural products hybrids: 3,5,4'-Trimethoxystilbene-5,6,7-trimethoxyflavone chimeric analogs as potential cytotoxic agents against diverse human cancer cells” (Eur J Med Chem, 2019)

Legend:
Type in all cases: functional
DU-145 = test: Growth inhibition of human DU145 cells at 10 uM after 48 hrs by SRB assay relative to control; conditions: DU-145, 48 h, read-out: GI
In short: (§1)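 Screened at the National Cancer Institute by the standard NCI protocol using the sulforhodamine B assay, which measures cellular protein. Single dose of 10 µM. Result is percent growth inhibition; values above 100% mean cell number fell below the initial population. Values are the average of duplicates.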

UACC-257 = test: Growth inhibition of human UACC257 cells at 10 uM after 48 hrs by SRB assay relative to control; conditions: UACC-257, 48 h, read-out: GI
In short: (§2)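 NCI screen against its human cancer cell line panel by the standard NCI protocol, SRB protein stain. Single dose of 10 μM. Percent growth inhibition versus control; values above 100% mean the cell population fell below the starting number. Each value is the mean of duplicates.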

HCT-116 = test: Growth inhibition of human HCT116 cells at 10 uM after 48 hrs by SRB assay relative to control; conditions: HCT-116, 48 h, read-out: GI; in short: as §1
HOP-92 = test: Growth inhibition of human HOP92 cells at 10 uM after 48 hrs by SRB assay relative to control; conditions: HOP-92, 48 h, read-out: GI; in short: as §1
HL-60(TB) = test: Growth inhibition of human HL-60(TB) cells at 10 uM after 48 hrs by SRB assay relative to control; conditions: HL-60, 48 h, read-out: GI
In short: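 Run at NCI under its standard single-dose protocol against a leukemia cell panel. Cells were exposed to 10 µM; growth was read by sulforhodamine B staining of cellular protein and expressed as % growth inhibition versus untreated control. Values above 100% mean the cell population fell below the starting count (cytocidal). Each value is the average of duplicates.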

SF-539 = test: Growth inhibition of human SF539 cells at 10 uM after 48 hrs by SRB assay relative to control; conditions: SF-539, 48 h, read-out: GI; in short: as §1
NCI-H23 = test: Growth inhibition of human NCI-H23 cells at 10 uM after 48 hrs by SRB assay relative to control; conditions: NCI-H23, 48 h, read-out: GI; in short: as §1
CCRF-CEM = test: Growth inhibition of human CCRF-CEM cells at 10 uM after 48 hrs by SRB assay relative to control; conditions: read-out: GI; in short: as §1
MDA-MB-468 = test: Growth inhibition of human MDA-MB-468 cells at 10 uM after 48 hrs by SRB assay relative to control; conditions: MDA-MB-468, 48 h, read-out: GI; in short: as §1
A549 = test: Growth inhibition of human A549 cells at 10 uM after 48 hrs by SRB assay relative to control; conditions: A549, 48 h, read-out: GI; in short: as §1
MCF7 = test: Growth inhibition of human MCF7 cells at 10 uM after 48 hrs by SRB assay relative to control; conditions: MCF7, 48 h, read-out: GI; in short: as §1
NCI-H226 = test: Growth inhibition of human NCI-H226 cells at 10 uM after 48 hrs by SRB assay relative to control; conditions: NCI-H226, 48 h, read-out: GI; in short: as §1
Malme-3M = test: Growth inhibition of human MALME-3M cells at 10 uM after 48 hrs by SRB assay relative to control; conditions: read-out: GI; in short: as §1
RXF 393 = test: Growth inhibition of human RXF393 cells at 10 uM after 48 hrs by SRB assay relative to control; conditions: RXF 393, 48 h, read-out: GI; in short: as §1
IGROV-1 = test: Growth inhibition of human IGROV1 cells at 10 uM after 48 hrs by SRB assay relative to control; conditions: IGROV-1, 48 h, read-out: GI; in short: as §1
NCI/ADR-RES = test: Growth inhibition of human NCI/ADR-RES cells at 10 uM after 48 hrs by SRB assay relative to control; conditions: read-out: GI; in short: as §1
786-0 = test: Growth inhibition of human 786-0 cells at 10 uM after 48 hrs by SRB assay relative to control; conditions: 786-0, 48 h, read-out: GI; in short: as §1
SR = test: Growth inhibition of human SR cells at 10 uM after 48 hrs by SRB assay relative to control; conditions: read-out: GI; in short: as §2
SF-295 = test: Growth inhibition of human SF295 cells at 10 uM after 48 hrs by SRB assay relative to control; conditions: SF-295, 48 h, read-out: GI; in short: as §1
HCT-15 = test: Growth inhibition of human HCT15 cells at 10 uM after 48 hrs by SRB assay relative to control; conditions: HCT-15, 48 h, read-out: GI; in short: as §1
HCC 2998 = test: Growth inhibition of human HCC2998 cells at 10 uM after 48 hrs by SRB assay relative to control; conditions: HCC 2998, 48 h, read-out: GI; in short: as §1
TK-10 = test: Growth inhibition of human TK10 cells at 10 uM after 48 hrs by SRB assay relative to control; conditions: TK-10, 48 h, read-out: GI; in short: as §2
Hs-578T = test: Growth inhibition of human Hs 578T cells at 10 uM after 48 hrs by SRB assay relative to control; conditions: read-out: GI; in short: as §1
COLO 205 = test: Growth inhibition of human COLO205 cells at 10 uM after 48 hrs by SRB assay relative to control; conditions: COLO 205, 48 h, read-out: GI; in short: as §1
U-251 = test: Growth inhibition of human U251 cells at 10 uM after 48 hrs by SRB assay relative to control; conditions: U-251, 48 h, read-out: GI; in short: as §2
LOX IMVI = test: Growth inhibition of human LOXIMVI cells at 10 uM after 48 hrs by SRB assay relative to control; conditions: read-out: GI; in short: as §1
SNB-75 = test: Growth inhibition of human SNB75 cells at 10 uM after 48 hrs by SRB assay relative to control; conditions: SNB-75, 48 h, read-out: GI; in short: as §2
SK-MEL-28 = test: Growth inhibition of human SK-MEL-28 cells at 10 uM after 48 hrs by SRB assay relative to control; conditions: SK-MEL-28, 48 h, read-out: GI; in short: as §1
SK-MEL-5 = test: Growth inhibition of human SK-MEL-5 cells at 10 uM after 48 hrs by SRB assay relative to control; conditions: SK-MEL-5, 48 h, read-out: GI; in short: as §1
NCI-H322M = test: Growth inhibition of human NCI-H322M cells at 10 uM after 48 hrs by SRB assay relative to control; conditions: read-out: GI; in short: as §1
SN12C = test: Growth inhibition of human SN12C cells at 10 uM after 48 hrs by SRB assay relative to control; conditions: read-out: GI; in short: as §1
K562 = test: Growth inhibition of human K562 cells at 10 uM after 48 hrs by SRB assay relative to control; conditions: K562, 48 h, read-out: GI; in short: as §1
RPMI-8226 = test: Growth inhibition of human RPMI8226 cells at 10 uM after 48 hrs by SRB assay relative to control; conditions: RPMI-8226, 48 h, read-out: GI; in short: as §1
SK-MEL-2 = test: Growth inhibition of human SK-MEL-2 cells at 10 uM after 48 hrs by SRB assay relative to control; conditions: SK-MEL-2, 48 h, read-out: GI; in short: as §1

COc1cc2oc(-c3cccc(NC(=O)c4ccc5c(c4)OCO5)c3)cc(=O)c2c(O)c1OC
inhibition of growth at 10 µM (DU-145): 2.12%
inhibition of growth at 10 µM (UACC-257): 17.2%
inhibition of growth at 10 µM (HCT-116): 21%
inhibition of growth at 10 µM (HOP-92): 38.5%
inhibition of growth at 10 µM (HL-60(TB)): 14%
inhibition of growth at 10 µM (SF-539): 77.4%
inhibition of growth at 10 µM (NCI-H23): 13.4%
inhibition of growth at 10 µM (CCRF-CEM): 11.7%
inhibition of growth at 10 µM (MDA-MB-468): 17.6%
inhibition of growth at 10 µM (A549): 13.5%
inhibition of growth at 10 µM (MCF7): 11.4%
inhibition of growth at 10 µM (NCI-H226): 55.4%
inhibition of growth at 10 µM (Malme-3M): 7.67%
inhibition of growth at 10 µM (RXF 393): 32.6%
inhibition of growth at 10 µM (IGROV-1): 5.56%
inhibition of growth at 10 µM (NCI/ADR-RES): 14.8%
inhibition of growth at 10 µM (786-0): 29.9%
inhibition of growth at 10 µM (SR): 19%
inhibition of growth at 10 µM (SF-295): 19%
inhibition of growth at 10 µM (HCT-15): 0.04%
inhibition of growth at 10 µM (HCC 2998): 9.76%
inhibition of growth at 10 µM (TK-10): 15.3%
inhibition of growth at 10 µM (Hs-578T): 26.1%
inhibition of growth at 10 µM (COLO 205): 2.46%
inhibition of growth at 10 µM (U-251): 27.1%
inhibition of growth at 10 µM (LOX IMVI): 5.74%
inhibition of growth at 10 µM (SNB-75): 47.6%
inhibition of growth at 10 µM (SK-MEL-28): 15.2%
inhibition of growth at 10 µM (SK-MEL-5): 25.9%
inhibition of growth at 10 µM (NCI-H322M): 15.7%
inhibition of growth at 10 µM (SN12C): 9.48%
inhibition of growth at 10 µM (K562): 15%
inhibition of growth at 10 µM (RPMI-8226): 20.6%
inhibition of growth at 10 µM (SK-MEL-2): 6.66%
